The record followed here is ChEMBL document CHEMBL1153386, “Allopregnanolone (3alpha-hydroxy-5alpha-pregnan-20-one) derivatives with a polar chain in position 16alpha: synthesis and activity” (J Med Chem, 2009).

Assay [1] in a line: Displacement of [35S]TBPS from Wistar rat brain GABAA receptor. A digest of the protocol: (§1)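 Whole-brain membranes from adult male Wistar rats, resuspended in 20 mM KH2PO4/200 mM KCl, pH 7.4. Incubated 60 min at 37 °C with 2 nM [35S]TBPS, 1 µM GABA and steroid at 1 nM–10 µM. Nonspecific binding defined with 200 µM picrotoxinin. Binding expressed as % of DMSO control samples.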
(Displacement assays read how much labelled ligand stays bound in the presence of the test substance.)

The species entered for assay [2] is Rattus norvegicus. In words: Displacement of [35S]TBPS from Wistar rat brain GABAA receptor relative to control. In outline:
as §1

Assay [3] is filed under the species Rattus norvegicus. In words: Displacement of [35S]TBPS from Wistar rat brain GABAA receptor at 100 nM relative to control. A digest of the protocol:
as §1

`CC(=O)[C@H]1[C@H](CC(=O)O)C[C@H]2[C@@H]3CC[C@H]4C[C@H](O)CC[C@]4(C)[C@H]3CC[C@@]21C` displayed an IC50 in assay [1] of 40 nM. Moreover, the Imax in the assay filed under Rattus norvegicus [2] turned out to be 19%.

As for `CC(=O)[C@H]1[C@H](CCOC(N)=O)C[C@H]2[C@@H]3CC[C@H]4C[C@H](O)CC[C@]4(C)[C@H]3CC[C@@]21C`, the IC50 in assay [1] was 750 nM. The molecule further had an Imax in the assay listed under Rattus norvegicus [2] of 61%.

For `CC(=O)[C@H]1[C@H](C(CO)CO)C[C@H]2[C@@H]3CC[C@H]4C[C@H](O)CC[C@]4(C)[C@H]3CC[C@@]21C`, the inhibition in the assay listed under Rattus norvegicus [3] is less than 15%.

In the assay listed under Rattus norvegicus [3], `CC(=O)[C@H]1[C@H](OCCO)C[C@H]2[C@@H]3CC[C@H]4C[C@H](O)CC[C@]4(C)[C@H]3CC[C@@]21C` came in with an inhibition of less than 15%.

`CC(=O)[C@H]1[C@H](CC(N)=O)C[C@H]2[C@@H]3CC[C@H]4C[C@H](O)CC[C@]4(C)[C@H]3CC[C@@]21C` returned an inhibition in the assay listed under Rattus norvegicus [3] of less than 15%.

In assay [1], `CC(=O)[C@H]1[C@H](C(COC(N)=O)COC(N)=O)C[C@H]2[C@@H]3CC[C@H]4C[C@H](O)CC[C@]4(C)[C@H]3CC[C@@]21C` had an IC50 of 86 nM. The Imax in the assay filed under Rattus norvegicus [2] amounted to 26%.

On to `CC(=O)[C@H]1[C@H](CCOC(N)=O)C[C@H]2[C@@H]3CC[C@H]4C[C@H](OC(N)=O)CC[C@]4(C)[C@H]3CC[C@@]21C`, for which the IC50 in assay [1] amounted to 300 nM. In the assay filed under Rattus norvegicus [2], this molecule came in with an Imax of 59%.

For the molecule `CC(=O)[C@H]1[C@H](CC#N)C[C@H]2[C@@H]3CC[C@H]4C[C@H](O)CC[C@]4(C)[C@H]3CC[C@@]21C`, the inhibition in the assay filed under Rattus norvegicus [3] was less than 15%.

`CC(=O)[C@H]1[C@H](OCC(O)CO)C[C@H]2[C@@H]3CC[C@H]4C[C@H](O)CC[C@]4(C)[C@H]3CC[C@@]21C` (stereo partly drawn): in the assay listed under Rattus norvegicus [3], the inhibition was less than 15%.

In assay [1], `CC(=O)[C@H]1CC[C@H]2[C@@H]3CC[C@H]4C[C@H](O)CC[C@]4(C)[C@H]3CC[C@]12C` [BREXANOLONE] showed a concentration for half-maximal inhibition (IC50) of 80 nM. Also, the Imax in the assay filed under Rattus norvegicus [2] turned out to be 79%.

As to `NC(=O)OCC(COC(N)=O)c1ccccc1` [FELBAMATE], the IC50 in assay [1] was 95 nM. In addition, in the assay filed under Rattus norvegicus [2], the Imax was found to be 18%.

As to `CC(=O)[C@H]1[C@H](OCCOCCO)C[C@H]2[C@@H]3CC[C@H]4C[C@H](O)CC[C@]4(C)[C@H]3CC[C@@]21C`, the inhibition in the assay listed under Rattus norvegicus [3] is less than 15%.

As usually defined, the IC50 is the concentration that inhibits the measured activity by half. Lower therefore signals inhibition by little substance. For orientation: inhibition means how much of the control response was suppressed. A lower inhibition goes with little suppression.
